Activity calls are given as the source filed them. No cut-off for these calls is given here.
Tests used:
[1] = test system: Mycobacterium tuberculosis; experiment: Disruption of membrane potential loss in Mycobacterium tuberculosis H37Rv at MBC concentration at pH 4.5 after 15 mins measured at pH 5.6 by DiOC2 probe based fluorescence assay; type: functional, organism-based
Procedure, shortened: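 Mid-log Mtb grown in 7H9-OADC-Tw, concentrated to OD590 ~1.0 in 7H9-Tw adjusted to assay pH (6.8 or 5.6), loaded with 15 μM DiOC2 for 20 min at RT, washed, then exposed to 2-fold serial dilutions for 15 min at RT; red (488/650 nm) to green (488/530 nm) fluorescence ratio; CCCP positive, DMSO vehicle controls; representative of two runs.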

HepG2 [2] = experiment: Disruption of mitochondrial membrane potential in human HepG2 cells up to 200 uM after 30 mins by DiOC2 probe based fluorescence assay; type: ADME, cell-based; conditions: hepg2, 0.5 h
HepG2 [3] = experiment: Disruption of mitochondrial membrane potential in human HepG2 cells at less than IC50 concentration after 30 mins by DiOC2 probe based fluorescence assay; type: ADME, cell-based; conditions: hepg2, 0.5 h
[4] = test system: Mycobacterium tuberculosis; experiment: Antitubercular activity against non-replicating Mycobacterium tuberculosis H37Rv assessed as microbial killing at 125 to 250 uM at pH 5.5; type: functional, organism-based; conditions: TDE = time-dependent effect
Procedure, shortened: (§1)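 Non-replicating kill kinetics: late-log H37Rv (OD590 0.6–1.0) resuspended in phosphate citrate buffer with 0.05% tyloxapol, inoculated at ~10⁶ CFU mL⁻¹, compound added (2% DMSO final), incubated standing at 37 °C; aliquots plated for CFU every 7 days, plates counted after 4 weeks at 37 °C.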

[5] = test system: Mycobacterium tuberculosis; experiment: Antitubercular activity against non-replicating Mycobacterium tuberculosis H37Rv assessed as microbial killing at 145 to 290 uM at pH 5.5; type: functional, organism-based; conditions: TDE = time-dependent effect; procedure, shortened: as §1
[6] = test system: Mycobacterium tuberculosis; experiment: Antitubercular activity against non-replicating Mycobacterium tuberculosis H37Rv assessed as microbial killing at 130 to 260 uM at pH 5.5; type: functional, organism-based; conditions: TDE = time-dependent effect; procedure, shortened: as §1
[7] = test system: Mycobacterium tuberculosis; experiment: Antitubercular activity against non-replicating Mycobacterium tuberculosis H37Rv assessed as log reduction in CFU at 10 to 100 uM at pH 4.5 to 6.8 after 7 days; type: functional
[8] = test system: Mycobacterium tuberculosis; experiment: Disruption of membrane potential loss in Mycobacterium tuberculosis H37Rv at < MBC concentration at pH 4.5 after 15 mins measured at pH 6.8 by DiOC2 probe based fluorescence assay; type: functional, organism-based
[9] = test system: Mycobacterium tuberculosis; experiment: Antitubercular activity against non-replicating Mycobacterium tuberculosis H37Rv assessed as microbial killing at 115 to 230 uM at pH 5.5; type: functional, organism-based; conditions: TDE = time-dependent effect; procedure, shortened: as §1
RAW264.7 = experiment: Cytotoxicity against mouse RAW264.7 cells; type: cell-based
[10] = test system: Mycobacterium tuberculosis; experiment: Antitubercular activity against Mycobacterium tuberculosis H37Rv infected in mouse RAW264.7 cells; type: functional, organism-based

CCNc1ccccc1C(=O)Nc1ccc(Cl)cc1Cl
Activity [1]: Active | Activity (HepG2 [2]): Non-Toxic

Cc1nnc(Sc2ccc3nsnc3c2[N+](=O)[O-])s1
Activity (HepG2 [3]): Toxic

O=[N+]([O-])c1c(Sc2ccccn2)ccc2nsnc12
Activity (HepG2 [3]): Toxic

Cc1ccc(S(=O)(=O)Nc2ccccc2C(=O)Nc2ccc(Cl)cc2Cl)cc1
Activity [4]: Tde

CS(=O)(=O)Nc1ccccc1C(=O)Nc1ccc(Cl)cc1Cl
Activity [5]: Tde

O=C(Nc1ccccn1)c1ccccc1NS(=O)(=O)c1ccc(Br)cc1
Activity [6]: Tde

O=[N+]([O-])c1cc2nc(C(F)(F)F)[nH]c2c2nsnc12
Activity [7]: >4 log10CFU

O=C(Nc1ccc(Cl)cc1Cl)c1ccccc1NS(=O)(=O)c1ccc(Br)cc1
Activity [8]: Active | Activity [1]: Active

O=C(Nc1ccc(Cl)cc1)c1ccccc1NS(=O)(=O)c1ccc(Br)cc1
Activity [9]: Tde

O=C(Nc1ccccc1)c1ccccc1NS(=O)(=O)c1ccc(Br)cc1
Activity (HepG2 [3]): Toxic | Activity [1]: Active

NC(=O)c1ccccc1NS(=O)(=O)c1ccc(Br)cc1
Activity [1]: inactive | Activity (HepG2 [2]): Non-Toxic

CCCCNC(=O)c1ccccc1NS(=O)(=O)c1ccc(Br)cc1
Activity (HepG2 [3]): Toxic | Activity [8]: Active | Activity [1]: Active

CN(C(=O)c1ccccc1NS(=O)(=O)c1ccc(Br)cc1)c1ccc(Cl)cc1Cl
Activity (HepG2 [3]): Toxic | Activity [8]: Active | Activity [1]: Active

CCN(C)c1ccccc1C(=O)Nc1ccc(Cl)cc1Cl
Activity (RAW264.7): Toxic | Activity [10]: Active

Reference: ChEMBL document CHEMBL4373638, “Anthranilic amide and imidazobenzothiadiazole compounds disrupt Mycobacterium tuberculosis membrane potential” (Medchemcomm, 2019)
